Results reported in ChEMBL document CHEMBL1125604, “Synthesis and antitumor evaluations of symmetrically and unsymmetrically substituted 1,4-bis[(aminoalkyl)amino]anthracene-9,10-diones and 1,4-bis[(aminoalkyl)amino]-5,8-dihydroxyanthracene-9,10-diones” (J Med Chem, 1991).
In brackets after ≈: the same amount, converted by molar mass.

Experiments:
Mus musculus [1] = assay: At 50 mg/kg dose CDF1 mice were injected ip on (1,5,9) days after tumor transplantation to evaluate mean survival time; assay type: functional; details: route intraperitoneal
How it was run: (§1)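 CDF1 mice were inoculated ip with 10^6 murine leukemia cells on day 0. Drug was given ip starting 24 h later, on the day schedule listed in each line. Mice were checked daily for toxicity and survival, and day of death was recorded over a 60-day study. The result is reported as mean survival time of treated mice divided by that of controls, ×100.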

L1210 = assay: The compound was tested for its antitumor activity against L1210 cells; assay type: functional; details: Mus musculus, read-out: ID50 (the source's name)
Mus musculus [2] = assay: At 25 mg/kg dose CDF1 mice were injected ip on (1,5,9) days after tumor transplantation to evaluate mean survival time; assay type: functional; details: route intraperitoneal; how it was run: as §1
Mus musculus [3] = assay: At 5 mg/kg dose CDF1 mice were injected ip on (1,5) days after tumor transplantation to evaluate mean survival time; assay type: functional; details: route intraperitoneal; how it was run: as §1
Homo sapiens [4] = species: Homo sapiens; assay: Inhibition of cellular growth was evaluated in vitro against human colon carcinoma LOVO.; assay type: functional, organism-based
How it was run: (§2)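 LOVO and LOVO/DOXO cells were grown at 37 °C under 5% CO2 in Ham's F12 with 20% fetal calf serum. They were plated at 2.5 × 10³ cells/dish and exposed continuously to drug for 144 h. Growth inhibition was read by MTT assay, and the ID50 (drug concentration giving 50% inhibition of growth versus control) was derived.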

Homo sapiens [5] = species: Homo sapiens; assay: Inhibition of cellular growth was evaluated in vitro against human colon carcinoma subline resistant to DOXO (LOVO/DOXO).; assay type: functional, organism-based; how it was run: as §2
Mus musculus [6] = assay: At 12.5 mg/kg dose CDF1 mice were injected ip on (1,5,9) days after tumor transplantation to evaluate mean survival time; assay type: functional; details: route intraperitoneal; how it was run: as §1
Mus musculus [7] = assay: At 6.25 mg/kg dose CDF1 mice were injected ip on (1,5,9) days after tumor transplantation to evaluate mean survival time; assay type: functional; details: route intraperitoneal; how it was run: as §1
Mus musculus [8] = assay: At 50 mg/kg dose CDF1 mice were injected ip on (1,5) days after tumor transplantation to evaluate mean survival time; assay type: functional; details: route intraperitoneal; how it was run: as §1
Mus musculus [9] = assay: At 25 mg/kg dose CDF1 mice were injected ip on (1,5) days after tumor transplantation to evaluate mean survival time; assay type: functional; details: route intraperitoneal; how it was run: as §1
Homo sapiens [10] = species: Homo sapiens; assay: Inhibition of cellular growth was evaluated in vitro against human colon carcinoma LOVO; assay type: functional; how it was run: as §2
Mus musculus [11] = assay: At 25 mg/kg dose CDF1 mice were injected ip on (1) days after tumor transplantation to evaluate mean survival time; assay type: functional; details: route intraperitoneal; how it was run: as §1
Mus musculus [12] = assay: At 12.5 mg/kg dose CDF1 mice were injected ip on (1) days after tumor transplantation to evaluate mean survival time; assay type: functional; details: route intraperitoneal; how it was run: as §1
Mus musculus [13] = assay: At 50 mg/kg dose CDF1 mice were injected ip on 1 day after tumor transplantation to evaluate mean survival time; assay type: functional; details: route intraperitoneal; how it was run: as §1

| SMILES | T/C (Mus musculus [1]) [%] | IC50 (L1210) [µg/mL] | T/C (Mus musculus [2]) [%] | IC50 (Homo sapiens [5]) [µg/mL] | T/C (Mus musculus [6]) [%] | also measured |
| --- | --- | --- | --- | --- | --- | --- |
| CN(C)CCNc1ccc(NCCNCCO)c2c1C(=O)c1ccccc1C2=O | 145 | 0.0038 (≈ 0.00958 µM) | 148 | – | – | – |
| NCCCCNc1ccc(NCCNCCO)c2c1C(=O)c1c(O)ccc(O)c1C2=O | – | 0.0007 (≈ 0.00163 µM) | – | – | – | T/C (Mus musculus [3]): 138% |
| O=C1c2c(O)ccc(O)c2C(=O)c2c(NCCNCCO)ccc(NCCNCCO)c21 [MITOXANTRONE] | – | – | – | 0.274 (≈ 0.616 µM) | – | IC50 (Homo sapiens [4]): 0.0055 µg/mL (≈ 0.0124 µM) |
| CN(C)CCNc1ccc(NCCN)c2c1C(=O)c1ccccc1C2=O | 180 | 0.03 (≈ 0.0851 µM) | 150 | – | 129 | – |
| O=C1c2ccccc2C(=O)c2c(NC3CC3)ccc(NC3CC3)c21 | – | > 10 | 107 | – | 112 | T/C (Mus musculus [7]): 100% |
| CN(C)CCNc1ccc(NCCCCN)c2c1C(=O)c1ccccc1C2=O | – | 0.0045 (≈ 0.0118 µM) | – | – | 113 | T/C (Mus musculus [8]): 64%; T/C (Mus musculus [9]): 111% |
| CN(C)CCNc1ccc(N(C)CCN(C)C)c2c1C(=O)c1ccccc1C2=O | 127 | 0.5 (≈ 1.27 µM) | – | – | – | T/C (Mus musculus [9]): 108% |
| CN(C)CCNc1ccc(NCCNCCO)c2c1C(=O)c1c(O)ccc(O)c1C2=O | – | 0.00017 (≈ 0.000397 µM) | 244 | 0.024 (≈ 0.056 µM) | 187 | T/C (Mus musculus [7]): 188%; IC50 (Homo sapiens [10]): 0.001 µg/mL (≈ 0.00233 µM) |
| CN(C)CCN(C)c1ccc(N(C)CCN(C)C)c2c1C(=O)c1ccccc1C2=O | – | 4.6 (≈ 11.3 µM) | – | – | – | T/C (Mus musculus [11]): 100%; T/C (Mus musculus [12]): 103%; T/C (Mus musculus [13]): 95% |
| O=C1c2ccccc2C(=O)c2c(NCCNCCO)ccc(NCCNCCO)c21 [AMETANTRONE] | 146 | 0.01 (≈ 0.0242 µM) | 252 | 44.8 (≈ 109 µM) | 177 | IC50 (Homo sapiens [4]): 0.283 µg/mL (≈ 0.685 µM) |
| COc1cccc2c1C(=O)c1c(O)c3c(c(O)c1C2=O)C[C@@](O)(C(=O)CO)C[C@@H]3O[C@H]1C[C@H](N)[C@H](O)[C@H](C)O1 [DOXORUBICIN] | – | – | – | 3.84 (≈ 7.07 µM) | – | IC50 (Homo sapiens [4]): 0.0247 µg/mL (≈ 0.0454 µM) |
